# TbMetRS inhib = Trypanosoma brucei MetRS inhibition; purified T. brucei MetRS, ATP depletion, Kinase-Glo luminescence; 360,000 tested, 0.4% active; inhibition, % at 11.9 µM;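 active means inhibition above a per-plate cutoff of the control wells' mean inhibition plus 3 SD, cut at about 5.5% in these data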;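 further: 0% = DMSO wells median and 100% = median of wells with control inhibitor compound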
#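 Dosing: 11.9 µM compound single dose, 0.9% DMSO; Assay system: purified T. brucei MetRS enzyme; Measured by: Kinase-Glo luciferase luminescence reporting remaining unconsumed ATP; Schedule: 15 min plus 2 h at 25 °C.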
# E coli Lon inh = inhibits E. coli Lon protease | purified E. coli Lon protease, fluorescence polarization | inhibition, % at 7.94 µM | 360,000 tested, 0.42% active | AID 602123; in the data active means inhibition above about 13%, passing the limit was not always enough;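 further: 0% = enzyme with probe and DMSO and 100% = no enzyme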
# MT1-MMP act inh = blocks activation of human MT1-MMP | HT1080 RFP-PRO-GFP cells, GFP/RFP ratio fluorescence, overnight; percent of plate control window, DMSO zero | GFP/RFP ratio change, % at 20 µM | 360,000 tested, 0.061% active;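 active means GFP/RFP ratio change of at least 30% with cell ATP level not reduced by more than half and red fluorescence within 50% of control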
#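 Assay system: RFP-PRO-GFP reporter HT1080 cells; read-out basis: GFP/RFP fluorescence ratio; benchmarks: DMSO wells and RFP-L50D-GFP cells; doses: 20 µM single dose, 1% DMSO; schedule: overnight cell settling, then overnight compound exposure, 37 °C, 5% CO2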
# SKN-1 block = blocks SKN-1 activity in C. elegans; C. elegans VP596 Pgst-4::GFP/RFP ratio, acrylamide-induced, 24 h; inhibition, % at 21.8 µM; 360,000 tested, 0.49% active; AID 624304;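 active means interference check ratio from 0.5 to 1.5 plus GFP to RFP signal ratio inhibition reaching or exceeding a fixed threshold, cut at about 30% in these data, passing the limit was not always enough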
# hiPSC survival = enhancers of human iPSC single-cell survival; 360,000 tested, 0.044% active; survival enhancement, % at 20 µM; AID 602274; hiPSC single-cell survival, ATPlite luminescence; 100% = ROCK inhibitor wells, 0% = DMSO; in the data active means survival enhancement above about 18%;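 further: cells exposed to compounds for 16 hours before the ATP read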
# PREPL inhibitor = inhibits the human prolyl oligopeptidase-like enzyme | Q4J6C6 | recombinant PREPL, fluorescence polarization activity-based probe | inhibition, % at 5.96 µM | 320,000 tested, 0.68% active | AID 2751; in the data active means inhibition above about 43%;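 further: 0% = enzyme with DMSO and 100% = wells lacking enzyme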
# Target sequence (Q4J6C6 whole entry, looked up): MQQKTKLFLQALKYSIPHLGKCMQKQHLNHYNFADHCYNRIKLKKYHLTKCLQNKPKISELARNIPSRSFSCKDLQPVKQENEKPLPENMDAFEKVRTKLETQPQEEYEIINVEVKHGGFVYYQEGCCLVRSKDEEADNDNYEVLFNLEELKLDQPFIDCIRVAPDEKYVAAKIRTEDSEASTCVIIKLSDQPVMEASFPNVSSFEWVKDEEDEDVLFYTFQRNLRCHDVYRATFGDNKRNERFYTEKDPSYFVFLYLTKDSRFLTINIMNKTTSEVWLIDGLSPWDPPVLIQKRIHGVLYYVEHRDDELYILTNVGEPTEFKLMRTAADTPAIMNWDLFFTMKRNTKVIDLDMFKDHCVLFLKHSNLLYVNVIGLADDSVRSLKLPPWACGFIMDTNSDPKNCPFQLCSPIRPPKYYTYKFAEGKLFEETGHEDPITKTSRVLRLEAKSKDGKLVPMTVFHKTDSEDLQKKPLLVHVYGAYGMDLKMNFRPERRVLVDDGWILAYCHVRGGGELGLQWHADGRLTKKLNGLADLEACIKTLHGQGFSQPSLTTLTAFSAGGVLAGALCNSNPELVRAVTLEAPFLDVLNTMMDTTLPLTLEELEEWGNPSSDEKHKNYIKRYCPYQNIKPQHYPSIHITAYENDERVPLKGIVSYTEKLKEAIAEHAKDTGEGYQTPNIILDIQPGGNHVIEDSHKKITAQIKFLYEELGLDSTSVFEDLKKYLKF
# MT1-MMP act val = MT1-MMP (human) activation inhibition, single-concentration validation; shares compounds with MT1-MMP act inh; HT1080 RFP-PRO-GFP cells, GFP and RFP fluorescence ratio, overnight; inhibition, % at 20 µM; 200 tested, 10% active; AID 652235;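 active means inhibition of at least 50% in the primary cell screen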
# * = called active by the depositor; · = not tested or not shown. Compounds with a hit are over-represented: about 1.8% of the library has one in this group of screens.
SMILES,TbMetRS inhib,E coli Lon inh,MT1-MMP act inh,SKN-1 block,hiPSC survival,PREPL inhibitor,MT1-MMP act val
CNc1ccccc1C(C)(C)c1cc(-c2ccco2)n[nH]1,0,-5,34*,13,4,1,8
Cc1noc(C)c1C(=O)N1CCCC(C(=O)c2cccc(C(F)(F)F)c2)C1 (centres undefined),0,-2,-1,16,-1,3,·
Cc1ccc(NC2=NC(c3ccc(O)cc3)n3c(nc(C)cc3=O)N2)cc1 (centres undefined),1,9,2,21,4,8,·
COc1cc(/C=N/Nc2nc(Nc3ccccc3)nc(-n3nc(C)cc3C)n2)cc(OC)c1OC,0,6,-13,26,0,12,·
CNC(=O)/C(C#N)=C/c1c(N2CCN(c3ccccc3)CC2)nc2c(C)cccn2c1=O,-1,9,6,10,0,16,·
Cc1cc2ccccc2n1CCNC(=O)c1ccc(Br)o1,0,9,37*,37*,-1,32,4
Cc1cc2ccccc2n1CCNC(=O)Cc1cccc2ccccc12,-1,0,43*,56,0,9,2
CC(=O)Nc1ccc(Nc2nc(-c3sc(C)nc3C)cs2)cc1,-1,-2,3,9,0,15,·
O=C(/C=C(\c1ccc(Cl)cc1)n1cncn1)c1ccc(Cl)cc1,-1,1,31*,-5,-4,-25,28
COc1cccc2[nH]c3c(N4CCCCC4)ncnc3c12,1,8,32*,17,-1,8,6
Cc1ccc(C)c(Nc2nc(N)c3ccccc3n2)c1,0,14,31*,-1,-3,1,19
Cn1cccc1C(=O)NNC(=O)COc1ccccc1F,0,-16,3,-6,0,-5,·
Cc1cc(C)c(S(=O)(=O)/N=C2\C=C(NS(=O)(=O)c3ccccc3)C(=O)c3ccccc32)c(C)c1,-1,-14,41*,13,0,-5,28
O=C(COc1ccc(F)cc1)N/N=C/c1cccc2cccnc12,0,11,3,11,0,14,·
Cc1cccc(OCC(=O)N(Cc2ccc(F)cc2)C2CCS(=O)(=O)C2)c1C (centres undefined),0,-4,0,15,0,12,·
COc1cc(-c2nc3ccccn3c2/N=C/c2cccc(OC)c2O)ccc1O,0,4,0,4,-1,0,·
COC(=O)c1cc2ccccn2c2c(C(=O)OC)c(C(=O)OC)cc1-2,0,0,15,11,11,4,·
CCN(CC)c1ccc(C(=C2C=CC(=[N+](CC)CC)C=C2)c2ccc(N(CC)CC)cc2)cc1,-1,-2,143*,3,-1,·,126*
Cc1c(C(=O)OCC(=O)NCC2CCCO2)oc2ccccc12 (centres undefined),0,-4,33*,3,-1,2,3
O=C(N/N=C/C1CC=CCC1)c1cc2ccccc2cc1O (centres undefined),1,-40,35*,-1,3,22,4
Cc1ccccc1N1CC(=O)N(c2ccccc2C)CC1=O,0,-1,36*,24,4,10,13
COc1cc(/C=C/c2cc(OC(C)=O)c3ccccc3n2)c(OC(C)=O)c([N+](=O)[O-])c1,-1,4,37*,4,0,0,24
C/C(=N\Nc1nc2ccccc2[nH]1)c1ccc([N+](=O)[O-])cc1,1,-6,51*,6,-1,6,21
Cc1cc2ccccc2n1CCNC(=O)COc1ccccc1,0,2,40*,49,2,37,4
O=S(=O)(O)c1cc(O)c(N=Nc2ccc(O)cc2O)c2ccccc12,0,58,64*,88,1,·,50*
CN1C2=CC=CC=CC2=[N+](C)C12C=CC(=[N+]([O-])[O-])C=C2[N+](=O)[O-] (centres undefined),-2,-4,39*,12,0,0,31

# Bioassay records deposited in PubChem BioAssay by several laboratories.
